The source of these data is ChEMBL document CHEMBL4118197, “The discovery and preclinical evaluation of BMS-707035, a potent HIV-1 integrase strand transfer inhibitor” (Bioorg Med Chem Lett, 2018).

Data set [1] is described as follows: Aqueous solubility of the compound. In kind it is physicochemical. The method, boiled down: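 Aqueous solubility measured at pH 2.3, 6.1, 7.3 and 8.5, in µg/mL.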
In data set [2] the target is Human immunodeficiency virus type 1 integrase (Human immunodeficiency virus 1, UniProt Q7ZJM1). Briefly: Inhibition of HIV1 integrase strand transfer activity.
Data set [3] in a line: Clearance in Sprague-Dawley rat at 1 mg/kg, iv after 4 hrs. The note with it: in vivo. In kind it is ADME, organism-based. The method, boiled down: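 Male Sprague-Dawley rats given 1 mpk IV in PEG400/ethanol (90:10); blood sampled at 5 and 30 min and 1, 2 and 4 h post-dose; clearance from plasma profile.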

Human immunodeficiency virus type 1 integrase, sequence (Q7ZJM1 whole entry): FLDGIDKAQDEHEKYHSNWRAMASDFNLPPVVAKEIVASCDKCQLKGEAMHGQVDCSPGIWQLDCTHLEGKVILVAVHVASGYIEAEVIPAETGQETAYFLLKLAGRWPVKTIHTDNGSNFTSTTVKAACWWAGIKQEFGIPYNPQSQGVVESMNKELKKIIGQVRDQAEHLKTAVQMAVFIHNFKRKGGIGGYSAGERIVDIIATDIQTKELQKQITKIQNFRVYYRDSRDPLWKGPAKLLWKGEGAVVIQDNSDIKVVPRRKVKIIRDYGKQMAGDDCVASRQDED

Turning to `CS(=O)(=O)c1cc(F)ccc1CNC(=O)c1nc2n(c(=O)c1O)CCCC21CCCC1`, in data set [1], the solubility (usually the dissolved amount per volume that the medium holds) is at most 5 µg/mL. Besides, the IC50 (in general, the concentration that gives 50% inhibition) in data set [2] was found to be 4 nM. The clearance (commonly a measure of how efficiently the substance is removed, as volume per time) in data set [3] amounted to 46 mL/min/kg.
